Test results reported in ChEMBL document CHEMBL4613320, “Artemisinin Derivatives with Antimelanoma Activity Show Inhibitory Effect against Human DNA Topoisomerase 1” (ACS Med Chem Lett, 2020).
The source made the active and inactive calls. The rule behind the calls is not given here.

Legend:
[1] = Cytotoxicity against human C3PV cells assessed as reduction in cell viability measured after 24 hrs by MTT assay; assay type: cell-based
[2] = system: RPMI-7951; test: Cytotoxicity against human RPMI7951 cells assessed as reduction in cell viability measured after 24 hrs by MTT assay; assay type: functional, cell-based; settings: RPMI-7951, 24 h
[3] = system: SK-MEL-24; test: Cytotoxicity against human SK-MEL-24 cells assessed as reduction in cell viability measured after 24 hrs by MTT assay; assay type: functional, cell-based; settings: SK-MEL-24, 24 h
[4] = target: T1, DNA topoisomerase 1 (Homo sapiens) (UniProt P11387); test: Inhibition of human TOP1B expressed in Saccharomyces cerevisiae EKY3 lacking top1 assessed as reduction in yeast cell growth at 1 to 30 uM
T1 sequence (whole entry): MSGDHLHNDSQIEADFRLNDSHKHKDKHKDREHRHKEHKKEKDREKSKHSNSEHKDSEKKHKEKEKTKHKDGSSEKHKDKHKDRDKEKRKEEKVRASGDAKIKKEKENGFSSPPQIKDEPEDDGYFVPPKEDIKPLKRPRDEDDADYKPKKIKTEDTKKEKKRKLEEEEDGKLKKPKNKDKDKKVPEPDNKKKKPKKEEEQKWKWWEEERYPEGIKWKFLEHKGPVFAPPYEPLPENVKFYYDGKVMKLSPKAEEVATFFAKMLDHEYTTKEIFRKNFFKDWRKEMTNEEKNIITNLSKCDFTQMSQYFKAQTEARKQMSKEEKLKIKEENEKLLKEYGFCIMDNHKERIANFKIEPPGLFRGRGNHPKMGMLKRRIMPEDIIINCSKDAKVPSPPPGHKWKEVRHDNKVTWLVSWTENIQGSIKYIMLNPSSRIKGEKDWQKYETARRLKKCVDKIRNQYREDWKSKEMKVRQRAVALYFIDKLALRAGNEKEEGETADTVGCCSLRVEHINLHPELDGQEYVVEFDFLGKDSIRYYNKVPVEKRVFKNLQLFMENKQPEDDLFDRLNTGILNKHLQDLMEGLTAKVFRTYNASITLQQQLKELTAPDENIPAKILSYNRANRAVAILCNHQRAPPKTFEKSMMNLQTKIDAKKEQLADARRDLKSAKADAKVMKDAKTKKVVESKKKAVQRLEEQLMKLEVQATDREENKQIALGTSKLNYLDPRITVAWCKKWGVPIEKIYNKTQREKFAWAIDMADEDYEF
How it was run: (§1)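 Wild-type human Top1 overexpressed from plasmids under the Gal-1–10 promoter in S. cerevisiae EKY3, which lacks the endogenous enzyme. Yeast growth sensitivity scored across compound concentrations. Controls were untreated cells and DMSO vehicle.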

[5] = target: T1, DNA topoisomerase 1 (Homo sapiens); test: Inhibition of human TOP1B expressed in Saccharomyces cerevisiae EKY3 lacking top1 assessed as reduction in yeast cell growth at 10 uM; how it was run: as §1
[6] = species on record: Homo sapiens; test: Inhibition of human TOP1B G363C mutant expressed in Saccharomyces cerevisiae EKY3 lacking top1 assessed as reduction in yeast growth at 1 to 30 uM
How it was run: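 Human Top1 G363C mutant (glycine 363 to cysteine, camptothecin-resistant) expressed from plasmids under the Gal-1–10 promoter in S. cerevisiae EKY3, which lacks the endogenous enzyme. Yeast growth sensitivity read at a range of compound concentrations. Controls were untreated cells and DMSO vehicle.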

[7] = target: T1, DNA topoisomerase 1 (Homo sapiens); test: Inhibition of human TOP1B-medaited negatively supercoiled pBlue-Script KSII(+) DNA relaxation at 0.3 to 30 uM by ethidium bromide staining based gel electrophoresis method
[8] = target: T1, DNA topoisomerase 1 (Homo sapiens); test: Inhibition of human TOP1B expressed in Saccharomyces cerevisiae EKY3 lacking top1 assessed as reduction in yeast growth at 3 uM; how it was run: as §1
[9] = target: T1, DNA topoisomerase 1 (Homo sapiens); test: Inhibition of human TOP1B-medaited negatively supercoiled pBlue-Script KSII(+) DNA relaxation at 300 nM by ethidium bromide staining based gel electrophoresis method
[10] = target: T1, DNA topoisomerase 1 (Homo sapiens); test: Inhibition of human TOP1B expressed in Saccharomyces cerevisiae EKY3 lacking top1 assessed as reduction in yeast cell growth at 30 uM; how it was run: as §1
[11] = target: T1, DNA topoisomerase 1 (Homo sapiens); test: Inhibition of human TOP1B expressed in Saccharomyces cerevisiae EKY3 lacking top1 assessed as induction of cell cycle defect at 30 uM measured after 24 hrs

| Compound | IC50 [1] [nM] | IC50 [2] [nM] | IC50 [3] [nM] | inhibition [7] | also measured |
| --- | --- | --- | --- | --- | --- |
| CC[C@@]1(O)C(=O)OCc2c1cc1n(c2=O)Cc2cc3ccccc3nc2-1 [CAMPTOTHECIN] | 450 | 220 | 460 | – | – |
| COc1cc(/C=C/C(=O)CC(=O)/C=C/c2ccc(OC(=O)CCC(=O)O[C@@H]3O[C@@H]4O[C@]5(C)CC[C@H]6[C@H](C)CC[C@@H]([C@H]3C)[C@@]46OO5)cc2)ccc1OC(=O)CCC(=O)O[C@@H]1O[C@@H]2O[C@]3(C)CC[C@H]4[C@H](C)CC[C@@H]([C@H]1C)[C@@]24OO3 | – | – | – | – | inhibition [4]: inactive |
| C[C@H]1[C@H](OC(=O)CCC(=O)Oc2ccc(CCO)cc2)O[C@@H]2O[C@]3(C)CC[C@H]4[C@H](C)CC[C@@H]1[C@@]24OO3 | – | – | – | Active | inhibition [5]: Active; inhibition [6]: inactive |
| CCc1c2c(nc3ccc(OC(=O)CCC(=O)O[C@@H]4O[C@@H]5O[C@]6(C)CC[C@H]7[C@H](C)CC[C@@H]([C@H]4C)[C@@]57OO6)cc13)-c1cc3c(c(=O)n1C2)COC(=O)[C@]3(O)CC | 3200 | 50 | 320 | – | inhibition [6]: Active; inhibition [8]: Active; inhibition [9]: Active |
| COc1cc(/C=C/C(=O)CC(=O)/C=C/c2ccc(OC(=O)CCC(=O)O[C@@H]3O[C@@H]4O[C@]5(C)CC[C@H]6[C@H](C)CC[C@@H]([C@H]3C)[C@@]46OO5)c(OC)c2)ccc1O | – | – | – | Active | inhibition [10]: Active |
| C[C@H]1[C@H](OC(=O)CCC(=O)OCCc2ccc(O)cc2)O[C@@H]2O[C@]3(C)CC[C@H]4[C@H](C)CC[C@@H]1[C@@]24OO3 | – | – | – | Active | inhibition [5]: Active; inhibition [6]: inactive; inhibition [11]: Active |
| C[C@@H]1CC[C@H]2[C@@H](C)C(=O)O[C@@H]3O[C@@]4(C)CC[C@@H]1[C@]32OO4 | – | – | – | – | inhibition [4]: inactive |
| C=C(C)[C@H]1CC=C(COC(=O)CCC(=O)O[C@@H]2O[C@@H]3O[C@@]4(C)CC[C@H]5[C@H](C)CC[C@@H]([C@H]2C)[C@@]35OO4)CC1 | – | – | – | – | inhibition [4]: inactive |
| C[C@H]1[C@H](OCCc2ccc(O)cc2)O[C@@H]2O[C@]3(C)CC[C@H]4[C@H](C)CC[C@@H]1[C@@]24OO3 | – | – | – | – | inhibition [10]: Active |
| CC(=O)O[C@H]1C(=O)[C@@]2(C)[C@H]([C@H](OC(=O)c3ccccc3)[C@]3(O)C[C@H](OC(=O)[C@H](O)[C@@H](NC(=O)c4ccccc4)c4ccccc4)C(C)=C1C3(C)C)[C@]1(OC(C)=O)CO[C@@H]1C[C@@H]2O [PACLITAXEL] | 78900 | 13 | 4730 | – | – |
| C[C@H]1[C@H](O)O[C@@H]2O[C@@]3(C)CC[C@H]4[C@H](C)CC[C@@H]1[C@@]24OO3 | – | – | – | – | inhibition [10]: inactive |
| CCc1c2c(nc3ccc(O)cc13)-c1cc3c(c(=O)n1C2)COC(=O)[C@]3(O)CC [7-ETHYL-10-HYDROXYCAMPTOTHECIN] | 510 | 260 | 480 | – | – |
| C[C@H]1[C@H](OC(=O)CCC(=O)O)O[C@@H]2O[C@@]3(C)CC[C@H]4[C@H](C)CC[C@@H]1[C@@]24OO3 | – | – | – | Active | inhibition [10]: inactive |
| CC[C@@]1(OC(=O)CCC(=O)O[C@@H]2O[C@@H]3O[C@]4(C)CC[C@H]5[C@H](C)CC[C@@H]([C@H]2C)[C@@]35OO4)C(=O)OCc2c1cc1n(c2=O)Cc2cc3ccccc3nc2-1 | 300 | 17300 | 850 | Active | inhibition [4]: Active |
